Measured values published in ChEMBL document CHEMBL1130326, “Anti-Helicobacter pylori agents. 1. 2-(Alkylguanidino)-4-furylthiazoles and related compounds” (1997).
Converted amounts (≈) assume the structure as drawn.

Columns and labels:
Cavia porcellus = species on record: Cavia porcellus; assay: inhibition of the histamine stimulated […] response in the isolated guinea pig right atrium at 1x 10 e-6 g/mL; type: functional, Cardiac atrium
Summary of the method: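 Isolated atrium; beating rate and contraction amplitude recorded via transducer and polygraph. Histamine hydrochloride 1 × 10^-6 g/mL added to bath and rate increase measured. Percent inhibition from histamine-induced rate increases before versus 30 min after compound.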

Helicobacter pylori [1] = assay: Evaluated for antimicrobial activity against Helicobacter pylori; type: functional
Summary of the method: (§1)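 Agar dilution. Test strain precultured on Brucella agar with 3% horse serum and 2% starch, 37 °C, 3 days. Suspended in buffered saline to McFarland no. 1, diluted 10²-fold, then spotted by multipoint replicator onto Brucella agar plus 7% lysed horse blood carrying serial 2-fold drug dilutions. Incubated 37 °C, 3 days, 10% CO₂. MIC taken as lowest concentration stopping macroscopic colonial growth.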

Rattus norvegicus = assay: inhibition of histamine stimulated gastric secretion in lumen perfused stomach of anesthetized rats at 1 mg/kg intravenously; type: functional; settings: route intravenous
Summary of the method: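 Abdomen opened; gastric lumen perfused with saline throughout. Secretion stimulated by iv histamine infusion, 3 mg/kg/h. Perfusate acid titrated with 25 mM NaOH by autotitrator. n = 2.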

Helicobacter pylori [2] = assay: minimum inhibitory concentration was determined against Helicobacter pylori. the value in parentheses is range; type: functional, organism-based
Summary of the method: as §1, with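 “growth. Mean and range from 10 strains (8001, 8003, 8004, 8007, 8008, 8009, 8011, 9005, FP1530, FP1532).” for “growth.”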

Molecule	Inhibition (Cavia porcellus) [%]	MIC (Helicobacter pylori [1]) [µg/mL]	inhibition in vivo at 1 mg/kg (Rattus norvegicus) [%]	MIC (Helicobacter pylori [2]) [µg/mL]
CC(=O)NCc1ccc(-c2csc(CN(C)C)n2)o1	6	> 200	4	–
CCCC/N=C(\N)Nc1nc(-c2ccc(CNC(C)=O)o2)cs1	78	0.21 (≈ 0.626 µM)	45	–
CC(=O)NCc1ccc(-c2nc(N=C(N)N)sc2C)o1	10	76 (≈ 259 µM)	3	–
CCC/N=C(\N)Nc1nc(-c2ccc(CNC(C)=O)o2)cs1	81	1.67 (≈ 5.2 µM)	97	–
CC/N=C(\N)Nc1nc(-c2ccc(CNC(C)=O)o2)cs1	51	3.13 (≈ 10.2 µM)	79	–
C/N=C(\N)Nc1nc(-c2ccc(CNC(C)=O)o2)cs1	25	12.5 (≈ 42.6 µM)	24	–
CC(=O)NCc1ccc(-c2csc(N/C(N)=N/C(C)C)n2)o1	27	2.9 (≈ 9.02 µM)	32	–
BISMUTH SUBCITRATE	–	–	–	18
CCCCCC/N=C(\N)Nc1nc(-c2ccc(CNC(C)=O)o2)cs1	79	0.11 (≈ 0.303 µM)	44	–
Cc1ncc([N+](=O)[O-])n1CCO [METRONIDAZOLE]	–	5.4 (≈ 31.6 µM)	–	–
CC(=O)NCc1ccc(-c2csc(/N=C(\N)S)n2)o1	0	> 200	11	–
CC(=O)NCc1ccc(-c2csc(NC3=NCCN3)n2)o1	8	> 100	18	–
CN/C(=N\CCSCc1nc[nH]c1C)NC#N [CIMETIDINE]	43	1130 (≈ 4480 µM)	53	–
CCCCNC(=O)Nc1nc(-c2ccc(CNC(C)=O)o2)cs1	0	> 100	9	–
